For test [1], the system named is HepG2. The experiment in a line: Cytotoxicity againt human HepG2 cells. In kind it is functional, cell-based. Summed up: (§1)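 IC50 was determined against WI-38, VA-13 and HepG2 cells and is given as the mean of duplicate determinations.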
Test [2] in a line: Cytotoxicity againt human WI38 cells. In kind it is cell-based. The settings on record: WI-38. The essentials:
as §1

A short description of test [3]: Effect on calcein accumulation in multidrug-resistant human 2780AD cells at 2.5 ug/ml relative to control. The format is functional, A2780 ADR. The essentials: (§2)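 Multidrug-resistant human ovarian cancer 2780AD cells were exposed to test compounds at […], with verapamil as the positive control. Calcein accumulated in the cells was measured relative to a control experiment. Values are the mean of triplicate determinations.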

Test [4] deals with WI-38 VA13. The test can be described thus: Cytotoxicity againt human VA13 cells. The format is functional, cell-based. Summed up:
as §1

Test [5] in a line: Effect on calcein accumulation in multidrug-resistant human 2780AD cells at 25 ug/ml relative to control. In kind it is functional, A2780 ADR. The essentials:
as §2

Test [6] is described as follows: Effect on calcein accumulation in multidrug-resistant human 2780AD cells at 0.25 ug/ml relative to control. In kind it is functional, A2780 ADR. The essentials:
as §2

Test [7] concerns A2780. The test can be described thus: Cytotoxicity againt human A2780 cells. The format is functional, cell-based. Summed up:
(§3)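 Each drug was tested alone or with a modulator added at final […]; verapamil was the reference modulator. Values are the mean of triplicate determinations.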

A short description of test [8]: Cytotoxicity againt multidrug-resistant human 2780AD cells. The format is functional, cell-based. The note with it: A2780 ADR. Summed up:
as §3

≈ marks a conversion by molar mass, not a printed value.

For the compound `CC(=O)O[C@H]1[C@H](O)C2=C(C)C(=O)C[C@@H]([C@@H](OC(=O)c3ccccc3)[C@H]3[C@@]1(C)CC[C@H]1OC[C@]13O)C2(C)C`, the IC50 (as a rule, the midpoint of a concentration-inhibition curve) was found to be 43.2 mg/L (≈ 84.3 µM) in test [1], 0.67 mg/L (≈ 1.31 µM) in test [2] and 67 mg/L (≈ 131 µM) in test [4]. Further, the Activity in test [3] is on record as 118%; in test [5], 134%; in test [6] it was 115%.

In the case of `CC1=C2[C@@H](O)[C@H](O)[C@]3(C)CC[C@H]4OC[C@@]4(O)[C@H]3[C@H](OC(=O)c3ccccc3)[C@H](CC1=O)C2(C)C`, the IC50 in test [1] was 67.7 mg/L (≈ 144 µM); in test [2], greater than 100 mg/L; in test [4], greater than 100 mg/L. The Activity is reported as 110% in test [3], 106% in test [5] and 105% in test [6].

Consider `CC(=O)O[C@@H]1C2=C(C)C(=O)C[C@@H]([C@@H](OC(=O)c3ccccc3)[C@H]3[C@@](C)(CC[C@H]4OC[C@]43O)[C@H]1OC(C)=O)C2(C)C`, for which the IC50 worked out at 7.32 mg/L (≈ 13.2 µM) in test [1], 0.82 mg/L (≈ 1.48 µM) in test [2] and 51.9 mg/L (≈ 93.6 µM) in test [4]. Further, the Activity in test [3] is 119%; in test [5] it was 135%; in test [6], 97%.

With `CC(=O)OC[C@]1(O)[C@@H](O)CC[C@@]2(C)[C@@H](OC(C)=O)[C@H](OC(C)=O)C3=C(C)C(=O)C[C@@H]([C@@H](OC(=O)/C=C/c4ccccc4)[C@@H]21)C3(C)C`, the IC50 in test [1] was 2.14 mg/L (≈ 3.34 µM); in test [2], 68.1 mg/L (≈ 106 µM); in test [4], 82.3 mg/L (≈ 128 µM). In addition, the figures for the Activity in test [3], in test [5] and in test [6] were 116%, 145% and 88%, respectively.

With `CC(=O)O[C@@H]1[C@@H]2CC(=O)C(C)=C([C@@H](OC(C)=O)[C@H](OC(C)=O)[C@]3(C)CC[C@H](O)[C@@](O)(CO)[C@@H]13)C2(C)C`, the IC50 in test [1] is greater than 100 mg/L; in test [2] it was 85.3 mg/L (≈ 167 µM); in test [4] it was 9.73 mg/L (≈ 19.1 µM). For the same compound, the Activity in test [3] is recorded as 94%; in test [5], 88%; in test [6] it was 79%.

As to `CC(=O)O[C@H]1C(=O)[C@]2(C)CC[C@H](O)[C@@](O)(CO)[C@H]2[C@H](OC(=O)c2ccccc2)[C@@H]2CC(=O)C(C)=C1C2(C)C`, the IC50 in test [1] was 33.4 mg/L (≈ 63.2 µM); in test [2], 57.4 mg/L (≈ 109 µM); in test [4], 59.6 mg/L (≈ 113 µM). Moreover, the Activity in test [3] is listed as 114%; in test [5], 112%; in test [6], 88%.

As for `CC[C@]1(O)C[C@H]2CN(CCc3c([nH]c4ccccc34)[C@@](C(=O)OC)(c3cc4c(cc3OC)N(C=O)[C@H]3[C@@](O)(C(=O)OC)[C@H](OC(C)=O)[C@]5(CC)C=CCN6CC[C@]43[C@@H]65)C2)C1` [VINCRISTINE], the IC50 in test [7] came out at 0.0009 µM; in test [8] it was 0.895 µM.

Regarding `CC(=O)O[C@H]1C(=O)[C@]2(C)CC[C@H]3OC[C@@]3(O)[C@H]2[C@H](OC(=O)c2ccccc2)[C@@H]2C[C@H](O)C(C)=C1C2(C)C`, the IC50 in test [1] was determined as 69.9 mg/L (≈ 136 µM); in test [2], 54.2 mg/L (≈ 106 µM); in test [4] it was 77 mg/L (≈ 150 µM). Besides, the Activity in test [3] is reported as 129%; in test [5] it was 163%; in test [6] it was 96%.

`CC(=O)O[C@@H]1[C@@H]2C[C@@H](O)C(C)=C([C@@H](OC(C)=O)[C@H](OC(C)=O)[C@]3(C)CC[C@H]4OC[C@@]4(O)[C@@H]13)C2(C)C`: the concentration for half-maximal inhibition (IC50) is greater than 100 mg/L in test [1], 76.2 mg/L (≈ 154 µM) in test [2] and greater than 100 mg/L in test [4]. The figures for the Activity in test [3], in test [5] and in test [6] were 95%, 96% and 82%, respectively.

In the case of `CC(=O)O[C@@H]1C2=C(C)C(=O)C[C@@H]([C@@H](OC(=O)c3ccccc3)[C@H]3[C@@](C)(CC[C@H]4OC[C@]43O)[C@H]1O)C2(C)C`, the IC50 in test [1] was 77.7 mg/L (≈ 152 µM); in test [2], 42.3 mg/L (≈ 82.5 µM); in test [4], greater than 100 mg/L. Further, the Activity in test [3] is recorded as 102%; in test [5], 140%; in test [6], 99%.

Turning to `CC(=O)O[C@@H]1[C@@H]2C[C@H](O)C(C)=C([C@@H](OC(C)=O)[C@H](OC(C)=O)[C@]3(C)CC[C@H]4OC[C@@]4(O)[C@@H]13)C2(C)C`, the IC50 in test [1] is greater than 100 mg/L; in test [2], 8.39 mg/L (≈ 17 µM); in test [4], 81.5 mg/L (≈ 165 µM). The Activity was 95% in test [3], 95% in test [5] and 94% in test [6].

On to `CC(=O)OC[C@]1(O)[C@@H](O)CC[C@@]2(C)[C@@H](OC(C)=O)[C@H](OC(C)=O)C3=C(C)C(=O)C[C@@H]([C@@H](O)[C@@H]21)C3(C)C`, for which the IC50 in test [1] is greater than 100 mg/L; in test [2], greater than 100 mg/L; in test [4] it was 8.47 mg/L (≈ 16.6 µM). Moreover, the Activity is recorded as 97% in test [3], 126% in test [5] and 88% in test [6].

For `CC(=O)O[C@@H]1[C@@H]2CC(=O)C(C)=C([C@@H](OC(C)=O)[C@H](OC(C)=O)[C@]3(C)CC[C@H]4OC[C@@]4(O)[C@@H]13)C2(C)C`, the 50% inhibitory concentration (IC50) in test [1] is greater than 100 mg/L; in test [2], 77 mg/L (≈ 156 µM); in test [4], greater than 100 mg/L. Further, the Activity in test [3] is listed as 120%; in test [5] it was 123%; in test [6] it was 115%.

For `COc1ccc(CCN(C)CCCC(C#N)(c2ccc(OC)c(OC)c2)C(C)C)cc1OC` (stereo unspecified), the Activity in test [3] is 103%; in test [5], 140%; in test [6] it was 99%.

On to `CC(=O)O[C@H]1C(=O)[C@]2(C)CC[C@H]3OC[C@@]3(O)[C@H]2[C@H](OC(=O)c2ccccc2)[C@@H]2CC(=O)C(C)=C1C2(C)C`, for which the figures for the IC50 in test [1], in test [2] and in test [4] were 30.1 mg/L (≈ 59 µM), 7.38 mg/L (≈ 14.5 µM) and 7.93 mg/L (≈ 15.5 µM), respectively. Further, the Activity is reported as 120% in test [3], 137% in test [5] and 101% in test [6].

In the case of `COc1cccc2c1C(=O)c1c(O)c3c(c(O)c1C2=O)C[C@@](O)(C(=O)CO)C[C@@H]3O[C@H]1C[C@H](N)[C@H](O)[C@H](C)O1` [DOXORUBICIN], the figures for the IC50 in test [7] and in test [8] were 0.013 µM and 0.909 µM, respectively.

For the compound `CC(=O)O[C@@]12CO[C@@H]1C[C@H](O)[C@@]1(C)C(=O)[C@H](O)C3=C(C)[C@@H](O)C[C@@](O)([C@@H](OC(=O)c4ccccc4)[C@H]21)C3(C)C`, the Activity is on record as 90% in test [3], 93% in test [5] and 95% in test [6].

Consider `CC(=O)O[C@H]1C(=O)[C@@]2(C)[C@H]([C@H](OC(=O)c3ccccc3)[C@]3(O)C[C@H](OC(=O)[C@H](O)[C@@H](NC(=O)c4ccccc4)c4ccccc4)C(C)=C1C3(C)C)[C@]1(OC(C)=O)CO[C@@H]1C[C@@H]2O` [PACLITAXEL], for which the IC50 in test [7] was 0.0007 µM; in test [8], 0.535 µM.

For the compound `CC(=O)O[C@H]1C(=O)[C@@]2(C)[C@H]([C@H](OC(=O)c3ccccc3)[C@]3(O)C[C@H](O)C(C)=C1C3(C)C)[C@]1(OC(C)=O)CO[C@@H]1C[C@@H]2O` [BACCATIN III], the IC50 came to 9.91 mg/L (≈ 16.9 µM) in test [1], 16.1 mg/L (≈ 27.4 µM) in test [2] and 0.84 mg/L (≈ 1.43 µM) in test [4]. The Activity in test [3] is 84%; in test [5], 81%; in test [6], 93%.

(Values after ChEMBL document CHEMBL1139110, “Structure-activity relationships of some taxoids as multidrug resistance modulator” (Bioorg Med Chem Lett, 2007).)
